Read-outs that look alike come from different tables or passages of the source.
Key:
[1] = system: quinone reductase in Hepa 1c1c7 murine hepatoma cell line; assay: Quinone reductase induction assay; assay type: cell-based; settings: Mus musculus, Hepa-1c1c7, read-out: CD (concentration required to double quinone reductase activity), Hepa 1c1c7 cells; average ± SD, three independent experiments
[2] = system: HT-29 human colon cancer cell line; assay: SRB cytotoxicity assay, HT-29; assay type: cell-based; settings: HT-29, 72 h, read-out: IC50 HT-29 72 h
[3] = system: Raji human Burkitt's lymphoma cells; assay: MTS growth inhibition assay, Raji cells; assay type: cell-based
[4] = system: HT-29 human colon cancer cells; assay: In vivo hollow fiber assay, HT-29; settings: HT-29 in hollow fibers in mice, any dose, ip once daily
Method in brief: (§1)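 HT-29 cells (1 × 10^6 per mL), alongside other human cancer lines, grown in hollow fibers implanted ip and sc in immunodeficient female NCr nu/nu mice. Test compound given by ip injection once daily: first run at 5, 10, 15, 30 mg/kg in 30% cyclodextrin; repeat run at 0.5, 1, 2 mg/kg. Positive controls: bortezomib 1 mg/kg ip (first run); paclitaxel 5 mg/kg ip (repeat run).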

[5] = system: immunodeficient female NCr nu/nu mice; assay: Toxicity to mice in the hollow fiber assay; assay type: in vivo
Method in brief: as §1

[6] = system: 697 human acute lymphoblastic leukemia cells; assay: MTS growth inhibition assay, 697 cells; assay type: cell-based; settings: read-out: IC50 values in 697 cells (range)

SMILES	EC (2-fold induction) [1]	IC50 [2]	IC50 ([3]; 48 h, read-out: IC50 Raji 48 h)	IC50 ([3]; 72 h, read-out: IC50 Raji 72 h)	net reduction of relative percent cell growth [4]	toxicity to mice ([5]; ip 0.5, 1 and 2 mg/kg once daily)	lethality to mice ([5]; ip 5, 10, 15 and 30 mg/kg once daily)	IC50 [6]
COc1ccc2c(c1C1=COC(C)(C)C1=O)O[C@H](c1ccccc1)CC2=O [Compound 3, (2S)-2,3-dihydrotephroglabrin]	< 10 µM	> 10 µM	> 10 µM	> 10 µM				
COc1ccc2c(c1/C=C/C(C)(C)O)O[C@H](c1ccccc1)CC2=O [Compound 4, (2S)-2,3-dihydrotephroapollin C]		> 10 µM	> 10 µM	> 10 µM				
COc1ccc2c(c1/C=C/C(C)(C)OC)O[C@H](c1ccccc1)CC2=O [Compound 6, (2S)-7-methoxy-8-(3-methoxy-3-methyl-but-1-enyl)flavanone]	< 10 µM	> 10 µM	> 10 µM	> 10 µM				
C=C(C)[C@H]1Cc2c(ccc3c2O[C@@H]2COc4cc(OC)c(OC)cc4[C@]2(O)C3=O)O1 [Compound 7, cis-(6aβ,12aβ)-hydroxyrotenone]					No effect	no noticeable toxicity	lethal	
COc1cc2c(cc1OC)[C@]1(O)C(=O)c3ccc4c(c3O[C@@H]1CO2)C=CC(C)(C)O4 [Compound 9, tephrosin]								5.4 to 9 µM
COc1cc2c(c(O)c1C(=O)/C=C/c1ccccc1)[C@H]1[C@@H](O2)OC(C)(C)[C@@H]1OC(C)=O [Compound 10, (+)-tephropurpurin]		> 10 µM	> 10 µM	> 10 µM				
CC1(C)O[C@@H]2Oc3ccc(C(=O)/C=C/c4ccccc4)c(O)c3[C@@H]2[C@H]1O [Compound 11, (+)-tephrosone]		> 10 µM	> 10 µM	> 10 µM				
